Data on three compounds can be found in publication PMC12840579 (Biomedicine & pharmacotherapy = Biomedecine & …, 2025).

The subject of assay [1] is wild-type HEK293 cells lacking TREM2/DAP12 expression. In words: Intracellular calcium measurement. It is filed as cell-based, human. Summed up:
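Wild-type HEK293 cells lacking TREM2/DAP12 were grown in 96-well clear-bottom black plates. They were loaded for 1 h with Fluo-4 NW dye in 100 μL assay buffer, then test compound was added. Fluorescence was captured on an automated imaging system. Ionomycin served as the control for intact calcium signalling.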

The test system of assay [2] is BV2 murine microglial cells. Put plainly: Phagocytosis assay with fluorescent latex beads. It counts as cell-based. Particulars: 25 μM, 30 min before beads (30 min). The gist of the method: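 Murine BV2 microglia were serum-starved, then exposed to 25 μM test compound or DMSO vehicle for 30 min. Green fluorescent latex beads were added for a further 30 min at 37 °C. Cells were washed with ice-cold PBS, fixed in 4% PFA, immunostained for IBA1 and imaged by fluorescence microscopy. A phagocytic cell was an IBA1+ cell with ≥1 internalised bead, expressed as % of vehicle; mean ± SEM (n = 3).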

In assay [3] the test system is TREM2 signaling (SYK phosphorylation Y525/526) in HEK293-hTREM2/DAP12 cells. In words: Phospho-SYK AlphaLISA in HEK293-hTREM2/DAP12 cells. It is filed as cell-based, human. Summed up: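 HEK-hTREM2/DAP12 cells were seeded at 5 × 10⁴ per well in DMEM with 10% FBS and held 24 h at 37 °C, 5% CO2. Medium was replaced with compound in complete medium, DMSO as vehicle. Time course: 25 μM for 5, 15, 30 or 60 min. Dose series: 5–100 μM final for 60 min. Kit-lysed cells were assayed for pSYK Y525/526 by two-antibody bead AlphaLISA; 3 independent experiments, n=6 per condition, mean ± SEM.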
In general terms: Alpha assays give light when donor and acceptor beads are brought close together.

In assay [4] the target is T1, ADAM10 (Homo sapiens, UniProt O14672).
T1 sequence (O14672 214-748): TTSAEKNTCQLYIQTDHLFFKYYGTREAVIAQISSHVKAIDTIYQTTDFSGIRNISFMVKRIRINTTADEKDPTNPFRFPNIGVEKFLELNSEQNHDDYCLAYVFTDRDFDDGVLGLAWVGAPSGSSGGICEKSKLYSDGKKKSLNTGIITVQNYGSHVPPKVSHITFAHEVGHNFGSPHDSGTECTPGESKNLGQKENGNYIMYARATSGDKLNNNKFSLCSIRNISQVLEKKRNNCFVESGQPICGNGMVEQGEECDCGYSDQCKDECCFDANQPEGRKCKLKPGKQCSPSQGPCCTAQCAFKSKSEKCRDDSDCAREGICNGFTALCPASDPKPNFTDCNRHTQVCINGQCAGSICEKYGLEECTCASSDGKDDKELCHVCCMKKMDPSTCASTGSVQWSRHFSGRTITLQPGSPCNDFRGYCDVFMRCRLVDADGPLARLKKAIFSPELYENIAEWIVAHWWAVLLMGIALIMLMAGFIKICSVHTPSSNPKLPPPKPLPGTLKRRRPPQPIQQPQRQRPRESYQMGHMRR
In words: ADAM10 fluorogenic proteolytic activity assay. It is filed as biochemical. The note with it: GM6001 10 μM. Summed up:
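Recombinant ADAM10 from a fluorogenic assay kit, pre-incubated with test compound at the indicated concentrations for 30 min at room temperature, then substrate added. Substrate cleavage read by fluorescence (ex 485 nm, em 530 nm). GM6001 was the positive control. Triplicate runs, mean ± SEM (n = 3).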

The target of assay [5] is ADAM17 (Homo sapiens, UniProt P78536). Put plainly: ADAM17 fluorogenic proteolytic activity assay. It counts as biochemical. The note with it: GM6001 10 μM.
Sequence of ADAM17 (P78536 215-824): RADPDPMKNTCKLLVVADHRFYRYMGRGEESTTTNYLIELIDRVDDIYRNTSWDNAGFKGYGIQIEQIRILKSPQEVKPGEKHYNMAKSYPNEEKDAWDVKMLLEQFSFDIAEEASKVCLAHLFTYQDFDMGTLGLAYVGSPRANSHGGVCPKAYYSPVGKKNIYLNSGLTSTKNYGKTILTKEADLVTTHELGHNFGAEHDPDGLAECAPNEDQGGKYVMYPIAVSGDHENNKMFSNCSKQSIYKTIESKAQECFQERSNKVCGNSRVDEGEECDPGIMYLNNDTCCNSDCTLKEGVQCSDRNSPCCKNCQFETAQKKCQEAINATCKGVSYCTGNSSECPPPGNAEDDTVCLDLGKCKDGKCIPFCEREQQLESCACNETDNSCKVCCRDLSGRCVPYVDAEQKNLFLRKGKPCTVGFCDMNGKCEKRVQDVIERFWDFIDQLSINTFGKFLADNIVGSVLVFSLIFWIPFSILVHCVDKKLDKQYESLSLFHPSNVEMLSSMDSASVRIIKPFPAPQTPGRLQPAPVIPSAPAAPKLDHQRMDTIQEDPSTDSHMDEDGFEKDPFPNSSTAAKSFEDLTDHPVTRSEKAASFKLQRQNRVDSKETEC
Setting [6] is: 25 μM, time-course 5-60 minutes.

For `C[C@H](CCC(=O)O)C[C@H](C)C[C@H](C)C(=O)/C=C(\O)[C@H](C)C[C@H](C)C/C=C/[C@@H](C)[C@@H](O)[C@@H](C)[C@@H](O)C[C@@H]1CC[C@@](C)([C@H]2CC[C@@](C)([C@@H](C)O)O2)O1` [ionomycin], in assay [1] (ionomycin 10 μM), the “calcium response in wild-type cells” value is ~ 8 fold.
Take VG-3927: the “increase in proportion of phagocytic cells vs vehicle” value in assay [2] is “approximately 45%”. The “calcium mobilization in wild-type cells” value in assay [1] (VG-3927 30 μM) is on record as “neither VG-3927 (30 μM) nor As48 (100 μM) elicited any detectable calcium mobilization”. Besides, in assay [3] (setting [6]), the “time at which SYK phosphorylation is first detected” value was found to be 5 min and the “time of peak SYK phosphorylation” value is 60 min. Further, in assay [3] (60 minutes treatment, 5-100 μM), the “concentration of maximal SYK phosphorylation” value turned out to be 25 µM and the “lowest concentration with SYK phosphorylation” value came to 5 µM.
With `CNC(=O)[C@H](Cc1c[nH]c2ccccc12)NC(=O)[C@@H](CC(=O)NO)CC(C)C` [GM6001], the “effect on ADAM10 protease activity (positive control)” value in assay [4] was “potently inhibited”. For the same compound, the “effect on ADAM17 protease activity (positive control)” value in assay [5] is “potently inhibited”.
